According to ChEMBL document CHEMBL2062373, “Discovery of pyrroloaminopyrazoles as novel PAK inhibitors” (J Med Chem, 2012):
≈ marks a conversion by molar mass, not a printed value.

Assays:
[1] = Metabolic stability in human liver microsomes assessed as extraction ratio; type: ADME, Microsome; conditions: read-out: ERH
[2] = Octanol/buffer partition coefficient, log D of the compound at pH 7.4; type: physicochemical
[3] = Efflux ratio of permeability from basolateral to apical side over apical to basolateral side in human Caco2 cells; type: ADME, cell-based; conditions: Caco-2
[4] = biological target: T1, Serine/threonine-protein kinase PAK 4 (Homo sapiens, UniProt O96013); assay: Inhibition of PAK4-mediated GEF-H1 phosphorylation at Ser810 by cell based assay
T1 sequence (O96013 whole entry): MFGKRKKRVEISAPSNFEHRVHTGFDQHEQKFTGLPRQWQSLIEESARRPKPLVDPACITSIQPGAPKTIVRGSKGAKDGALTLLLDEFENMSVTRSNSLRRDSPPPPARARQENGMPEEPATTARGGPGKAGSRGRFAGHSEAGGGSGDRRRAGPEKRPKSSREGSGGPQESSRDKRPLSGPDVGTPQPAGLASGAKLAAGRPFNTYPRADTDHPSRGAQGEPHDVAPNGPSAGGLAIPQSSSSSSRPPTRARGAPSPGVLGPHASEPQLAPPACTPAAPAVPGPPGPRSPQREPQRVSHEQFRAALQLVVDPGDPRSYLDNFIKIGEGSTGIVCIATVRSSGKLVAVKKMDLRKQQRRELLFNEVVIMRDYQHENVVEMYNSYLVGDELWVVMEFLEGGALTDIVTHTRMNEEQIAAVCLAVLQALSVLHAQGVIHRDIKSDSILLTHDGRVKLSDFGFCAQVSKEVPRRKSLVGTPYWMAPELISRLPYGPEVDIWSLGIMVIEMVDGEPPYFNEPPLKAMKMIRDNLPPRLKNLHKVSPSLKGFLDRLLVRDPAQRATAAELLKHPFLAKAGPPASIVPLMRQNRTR

[5] = Volume of distribution at steady state in rat at 5 mg/kg, iv and 10 mg/kg, po; type: ADME, organism-based; conditions: in vivo, read-out: Vdss
[6] = Half life in rat at 5 mg/kg, iv and 10 mg/kg, po; type: ADME, organism-based; conditions: in vivo
[7] = Clearance in rat at 5 mg/kg, iv and 10 mg/kg, po; type: ADME, organism-based; conditions: in vivo
[8] = Oral bioavailability in rat at 10 mg/kg; type: ADME, organism-based; conditions: in vivo
[9] = biological target: T2, Cyclin-dependent kinase 2 (Homo sapiens, UniProt P24941)
[10] = Aqueous solubility of the compound; type: physicochemical; conditions: buffer
[11] = biological target: T1, Serine/threonine-protein kinase PAK 4; assay: Inhibition of PAK4
[12] = tested on: Mus musculus; assay: Down regulation of GEF-H1 phosphorylation in human HCT116 cells xenografted in mouse tumor at 80 mg/kg/day, sc administered via continuous infusion measured after 18 hrs; type: functional, HCT-116; conditions: route subcutaneous
Summary of the method: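 Tumour-bearing mice received drug by continuous infusion from an implanted subcutaneous pump at 80 mg/kg/day. Tumours were taken at 18 h and pGEF-H1 levels were measured. Downregulation is expressed as percent reduction.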

[13] = tested on: HCT-116; assay: Antitumor activity against human HCT116 cells xenografted in mouse assessed as tumor growth inhibition at 50 mg/kg, po SID for 15 days; type: functional; conditions: HCT-116, 360 h, read-out: TGI
[14] = tested on: HCT-116; assay: Antitumor activity against human HCT116 cells xenografted in mouse assessed as tumor growth inhibition at 25 mg/kg, po BID for 15 days; type: functional; conditions: HCT-116, 360 h, read-out: TGI
[15] = tested on: Mus musculus; assay: Free dug level in mouse xenografted with human HCT116 cells at 25 mg/kg, po BID for 15 days; type: ADME, organism-based, HCT-116; design: dose 25 mg/kg, route oral; conditions: in vivo, 360 h
Summary of the method: (§1)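 The read-out is free drug exposure, reported as unbound average concentration (free Cave) in nM. It was obtained from mice dosed orally at the stated regimen, sid or bid, during the xenograft efficacy study.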

[16] = tested on: Mus musculus; assay: Free dug level in mouse xenografted with human HCT116 cells at 50 mg/kg, po SID for 15 days; type: ADME, organism-based, HCT-116; design: dose 50 mg/kg, route oral; conditions: in vivo, 360 h; summary of the method: as §1
[17] = tested on: Mus musculus; assay: Free dug level in mouse xenografted with human M24 cells at 15 mg/kg, po BID for 15 days; type: ADME, organism-based; design: dose 15 mg/kg, route oral; conditions: in vivo, 360 h; summary of the method: as §1
[18] = species: Homo sapiens; assay: Inhibition of PKA at 1000 nM
[19] = biological target: T3, Lymphokine-activated killer T-cell-originated protein kinase (Homo sapiens) (UniProt Q96KB5); assay: Inhibition of PBK at 1000 nM
T3 sequence (whole entry): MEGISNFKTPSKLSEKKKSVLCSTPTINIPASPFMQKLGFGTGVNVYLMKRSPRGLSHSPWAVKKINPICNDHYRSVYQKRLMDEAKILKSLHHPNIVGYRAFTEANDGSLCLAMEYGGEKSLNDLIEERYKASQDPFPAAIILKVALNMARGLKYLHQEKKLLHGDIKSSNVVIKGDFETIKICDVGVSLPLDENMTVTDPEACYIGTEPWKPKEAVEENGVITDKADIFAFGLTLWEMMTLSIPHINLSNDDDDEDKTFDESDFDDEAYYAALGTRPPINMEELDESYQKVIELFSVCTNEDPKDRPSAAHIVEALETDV

[20] = Antitumor activity against human M24 cells xenografted in mouse assessed as tumor growth inhibition at 7.5 mg/kg, po BID for 15 days; type: functional; conditions: M24, 360 h, read-out: TGI
[21] = biological target: Cyclin-dependent kinase 7 (Homo sapiens) (UniProt P50613); assay: Inhibition of cdk7 at 1000 nM
Sequence of Cyclin-dependent kinase 7 (Homo sapiens) (P50613 whole entry): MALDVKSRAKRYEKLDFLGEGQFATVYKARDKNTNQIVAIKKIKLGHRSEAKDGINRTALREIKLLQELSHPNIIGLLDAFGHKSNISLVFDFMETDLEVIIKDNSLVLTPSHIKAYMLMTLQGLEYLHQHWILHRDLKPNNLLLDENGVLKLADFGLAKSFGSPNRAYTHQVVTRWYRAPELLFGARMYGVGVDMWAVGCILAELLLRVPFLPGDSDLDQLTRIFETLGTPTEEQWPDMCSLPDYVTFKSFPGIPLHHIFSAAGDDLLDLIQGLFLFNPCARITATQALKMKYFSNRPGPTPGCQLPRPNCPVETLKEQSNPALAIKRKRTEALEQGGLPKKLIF

[22] = biological target: Glycogen synthase kinase-3 beta (Homo sapiens, UniProt P49841); assay: Inhibition of GSK3beta at 1000 nM
Sequence of Glycogen synthase kinase-3 beta (P49841 whole entry, looked up): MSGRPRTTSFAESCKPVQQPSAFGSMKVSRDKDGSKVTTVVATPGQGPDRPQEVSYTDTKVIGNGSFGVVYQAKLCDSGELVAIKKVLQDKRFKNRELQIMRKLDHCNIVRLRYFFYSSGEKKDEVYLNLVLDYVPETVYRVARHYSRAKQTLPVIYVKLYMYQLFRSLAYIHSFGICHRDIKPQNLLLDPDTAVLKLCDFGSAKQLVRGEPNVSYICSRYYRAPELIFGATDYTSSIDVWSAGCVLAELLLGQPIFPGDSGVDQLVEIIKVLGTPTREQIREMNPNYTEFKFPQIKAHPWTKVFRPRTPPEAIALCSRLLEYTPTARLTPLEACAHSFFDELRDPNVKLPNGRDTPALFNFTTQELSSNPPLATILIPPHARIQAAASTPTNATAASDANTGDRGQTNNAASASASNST

[23] = species: Homo sapiens; assay: Inhibition of RSK at 1000 nM
[24] = biological target: Serine/threonine-protein kinase MARK1 (Homo sapiens, UniProt Q9P0L2); assay: Inhibition of MARK at 1000 nM
Sequence of Serine/threonine-protein kinase MARK1 (Q9P0L2 whole entry, looked up): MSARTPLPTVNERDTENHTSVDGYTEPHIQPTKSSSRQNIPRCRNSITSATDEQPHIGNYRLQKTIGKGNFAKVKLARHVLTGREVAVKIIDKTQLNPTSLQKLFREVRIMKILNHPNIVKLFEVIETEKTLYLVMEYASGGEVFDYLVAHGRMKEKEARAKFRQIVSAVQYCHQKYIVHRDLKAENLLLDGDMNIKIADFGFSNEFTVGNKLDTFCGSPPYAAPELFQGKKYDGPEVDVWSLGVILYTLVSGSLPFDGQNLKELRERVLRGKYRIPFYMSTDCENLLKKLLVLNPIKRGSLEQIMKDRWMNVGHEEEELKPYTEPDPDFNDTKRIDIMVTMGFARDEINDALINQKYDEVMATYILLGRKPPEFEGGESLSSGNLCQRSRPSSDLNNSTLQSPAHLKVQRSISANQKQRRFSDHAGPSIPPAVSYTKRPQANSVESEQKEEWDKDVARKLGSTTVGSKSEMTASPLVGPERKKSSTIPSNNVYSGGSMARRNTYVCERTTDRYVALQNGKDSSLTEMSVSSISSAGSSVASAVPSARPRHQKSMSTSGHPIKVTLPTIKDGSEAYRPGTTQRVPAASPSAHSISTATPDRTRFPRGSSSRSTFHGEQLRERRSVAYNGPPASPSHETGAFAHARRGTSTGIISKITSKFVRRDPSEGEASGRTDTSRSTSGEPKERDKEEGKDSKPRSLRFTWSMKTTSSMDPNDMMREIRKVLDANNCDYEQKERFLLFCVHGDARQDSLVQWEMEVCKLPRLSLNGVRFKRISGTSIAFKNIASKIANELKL

[25] = tested on: Mus musculus; assay: Free dug level in mouse xenografted with human M24 cells at 7.5 mg/kg, po BID for 15 days; type: ADME, organism-based; design: dose 7.5 mg/kg, route oral; conditions: in vivo, 360 h; summary of the method: as §1
[26] = biological target: AMP-activated protein kinase, AMPK (Homo sapiens) (UniProt P54646+O43741+P54619+Q9UGJ0+Q9Y478+Q13131+Q9UGI9); assay: Inhibition of AMPK at 1000 nM; type: protein-complex assay
[27] = biological target: Mitogen-activated protein kinase 1 (Homo sapiens, UniProt P28482); assay: Inhibition of Erk2 at 1000 nM
Sequence of Mitogen-activated protein kinase 1 (P28482 whole entry): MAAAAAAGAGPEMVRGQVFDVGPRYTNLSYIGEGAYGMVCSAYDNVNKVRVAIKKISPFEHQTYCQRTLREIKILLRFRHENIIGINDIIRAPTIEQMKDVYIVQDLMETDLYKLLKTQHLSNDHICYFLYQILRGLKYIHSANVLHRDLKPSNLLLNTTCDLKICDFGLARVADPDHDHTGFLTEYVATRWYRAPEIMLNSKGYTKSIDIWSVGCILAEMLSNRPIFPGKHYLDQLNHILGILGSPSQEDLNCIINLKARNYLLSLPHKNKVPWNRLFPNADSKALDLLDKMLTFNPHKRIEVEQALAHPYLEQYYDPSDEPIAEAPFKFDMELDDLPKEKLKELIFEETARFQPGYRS

[28] = Antitumor activity against human M24 cells xenografted in mouse assessed as tumor growth inhibition at 15 mg/kg, po BID for 15 days; type: functional; conditions: M24, 360 h, read-out: TGI
[29] = biological target: Serine/threonine-protein kinase 26 (Homo sapiens) (UniProt Q9P289); assay: Inhibition of MST4 at 1000 nM
Sequence of Serine/threonine-protein kinase 26 (Homo sapiens) (Q9P289 2-416 limits assumed): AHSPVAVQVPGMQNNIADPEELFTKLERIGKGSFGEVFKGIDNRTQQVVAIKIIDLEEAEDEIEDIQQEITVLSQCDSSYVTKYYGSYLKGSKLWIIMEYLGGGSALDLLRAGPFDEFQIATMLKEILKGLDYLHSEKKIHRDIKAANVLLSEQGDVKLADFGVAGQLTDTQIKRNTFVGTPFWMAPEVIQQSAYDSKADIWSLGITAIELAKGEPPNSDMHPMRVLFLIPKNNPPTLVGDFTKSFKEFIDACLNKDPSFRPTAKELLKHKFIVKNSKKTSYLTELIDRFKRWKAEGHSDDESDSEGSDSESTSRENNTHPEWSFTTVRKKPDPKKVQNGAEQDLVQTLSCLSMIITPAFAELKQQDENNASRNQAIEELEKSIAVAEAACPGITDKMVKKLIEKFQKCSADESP

[30] = Metabolic stability of the compound in human liver microsomes assessed as compound remaining after 30 mins; type: ADME, Microsome; conditions: read-out: Stability
[31] = biological target: T2, Cyclin-dependent kinase 2; assay: Inhibition of CDK2 at 1 uM

SMILES | hepatic extraction ratio [1] | logD [2] | efflux ratio [3] | EC50 ([4]; read-out: EC50) | Vd [5] | half-life [6] | clearance [7] | bioavailability [8] | Ki [11] | other results
CN(C)C[C@@H](NC(=O)N1Cc2c(NC(=O)c3ccccc3F)n[nH]c2C1(C)C)c1ccccc1 | 0.38 | 2.33 | 231 |  |  |  |  |  |  | 
CN(C)C[C@@H](OC(=O)N1Cc2c(NC(=O)C3CCCCO3)n[nH]c2C1(C)C)c1ccccc1 (mixture of isomers) | 1 | 2.48 | 3.6 |  |  |  |  |  |  | 
CN(C)C[C@@H](OC(=O)N1Cc2c(NC(=O)C3(C(F)(F)F)CC3)n[nH]c2C1(C)C)c1ccccc1 | 0.42 | 1.5 |  | 7 nM | 2.8 L/kg | 1.5 h | 24.1 mL/min/kg | 46% |  | 
CN(C)C[C@@H](OC(=O)N1Cc2c(NC(=O)c3ccc(F)cc3F)n[nH]c2C1(C)C)c1ccccc1 | 0.9 | 2.68 | 1.17 | 15 nM |  |  |  |  |  | 
CN(C)C[C@@H](NC(=O)N1Cc2c(NC(=O)c3ccccc3)n[nH]c2C1(C)C)c1ccccc1 | 0.39 | 1.77 | 326 |  |  |  |  |  | 30 nM | Ki [9]: 1800 nM; solubility [10]: 395 µM (≈ 176 µg/mL); Activity [12]: 61%
CN(C)C[C@@H](NC(=O)c1ccc2[nH]nc(-c3nc4ccccc4[nH]3)c2c1)c1ccccc1 |  | 3.6 |  | 12.6 nM |  |  |  |  | 6 nM | 
CN(C)C[C@@H](OC(=O)N1Cc2c(NC(=O)c3ccc(F)cc3)n[nH]c2C1(C)C)c1ccccc1 | 0.7 | 2.79 | 7 | 9 nM | 6.1 L/kg | 1.1 h | 98 mL/min/kg | 9% | 13 nM | Ki [9]: 1160 nM; inhibition in vivo at 50 mg/kg [13]: 12%; inhibition in vivo at 25 mg/kg [14]: 61%; Drug uptake(free) [15]: 25 nM; solubility [10]: 404 µM (≈ 188 µg/mL); Drug uptake(free) [16]: 70 nM
CN(C)C[C@@H](OC(=O)N1Cc2c(NC(=O)C3CCCO3)n[nH]c2C1(C)C)c1ccccc1 (mixture of isomers) | 0.4 | 2.08 | 8.7 |  | 2.2 L/kg | 0.5 h | 69 mL/min/kg | 20% |  | 
CN1CCN(C(=O)N2Cc3c(n[nH]c3NC(=O)c3ccccc3)C2(C)C)C(c2ccccc2)C1 (stereo unspecified) | 0.7 | 3.2 | 187 | 21 nM |  |  |  |  | 207 nM | 
CN(C)C[C@H](c1ccccc1)N(C)C(=O)N1Cc2c(NC(=O)c3ccccc3)n[nH]c2C1(C)C | 0.5 | 2.68 | 53.6 |  |  |  |  |  |  | EC50 [4]: Not Active
CN(C)C[C@@H](OC(=O)N1Cc2c(NC(=O)c3ccccc3)n[nH]c2C1(C)C)c1ccccc1 |  | 2.66 |  |  |  |  |  |  |  | Ki [9]: 2000 nM; solubility [10]: 434 µM (≈ 194 µg/mL)
CN(C)C[C@@H](OC(=O)N1Cc2c(NC(=O)c3ccccn3)n[nH]c2C1(C)C)c1ccccc1 | 0.67 | 2.23 | 1.61 |  | 4.8 L/kg | 0.7 h | 146 mL/min/kg | 2% |  | 
CN(C)C[C@@H](OC(=O)N1Cc2c(NC(=O)C3(C(F)(F)F)CCC3)n[nH]c2C1(C)C)c1ccccc1 | 0.6 | 1.6 |  | < 1 nM |  |  |  |  |  | 
CN(C)C[C@@H](OC(=O)N1Cc2c(NC(=O)C(C)(C)C(F)(F)F)n[nH]c2C1(C)C)c1ccccc1 | 0.55 | 1.61 |  | 1 nM | 4.3 L/kg | 1.3 h | 37 mL/min/kg | 45% |  | Drug uptake(free) [17]: 31 nM; inhibition [18]: > 70%; inhibition [19]: > 70%; inhibition in vivo at 7.5 mg/kg [20]: 67%; inhibition [21]: > 70%; inhibition [22]: > 70%; inhibition [23]: > 70%; inhibition [24]: > 70%; Drug uptake(free) [25]: 13.9 nM; inhibition [26]: > 70%; inhibition [27]: > 70%; inhibition in vivo at 15 mg/kg [28]: 87%; inhibition [29]: > 70%
CN1CCN(C(=O)N2Cc3c(NC(=O)c4cccc(Oc5ccccc5)c4)n[nH]c3C2(C)C)[C@@H](Cc2ccccc2)C1 |  | 5.45 |  | 810 nM |  |  |  |  |  | remaining at 0.5 h [30]: 2%; inhibition [31]: 20%
CN(C)C[C@@H](NC(=O)c1ccc2[nH]nc(-c3nc4ccc(NCc5ccc(-c6ccccn6)cc5)cc4[nH]3)c2c1)c1ccccc1 |  |  |  |  |  |  |  |  | 2.8 nM | 
